Legend:
[1] = biological target: T1, lipopolysaccharide-responsive beige-like anchor protein (LRBA) (Homo sapiens, UniProt P50851); assay: ITC with purified LRBA PH domain; assay type: binding
Target sequence in this assay (P50851 2073-2489 limits assumed): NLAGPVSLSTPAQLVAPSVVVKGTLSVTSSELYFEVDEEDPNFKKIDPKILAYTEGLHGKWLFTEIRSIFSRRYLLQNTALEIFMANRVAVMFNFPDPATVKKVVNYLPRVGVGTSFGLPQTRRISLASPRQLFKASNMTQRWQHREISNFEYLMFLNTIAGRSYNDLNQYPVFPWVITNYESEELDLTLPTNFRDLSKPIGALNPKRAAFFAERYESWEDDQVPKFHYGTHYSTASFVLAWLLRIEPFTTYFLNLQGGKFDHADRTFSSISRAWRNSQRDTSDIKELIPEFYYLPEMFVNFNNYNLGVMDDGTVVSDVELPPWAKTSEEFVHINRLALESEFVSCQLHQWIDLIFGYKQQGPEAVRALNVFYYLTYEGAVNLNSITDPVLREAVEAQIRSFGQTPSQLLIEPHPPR

[2] = biological target: T1, lipopolysaccharide-responsive beige-like anchor protein (LRBA); assay: Nluc complementation with purified LRBA PH; assay type: cell-based
Summary of the method: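 HEK293T cells were transfected with three plasmids and treated with test compound in DMEM assay medium at 250.00, 100.00, 33.30, 10.00, 3.33, 1.00, 0.33, 0.10, 0.03 and 0.01 μM. Inhibition of the CTLA4–LRBA interaction was read as the Nluc/Firefly luciferase ratio by dual-luciferase assay. In the cell-free format, Flag-purified Sm-LRBA PH was preincubated with compound for 2 h at 25 °C. Myc-purified CTLA4 CT-Lg was then added for 18 h at 25 °C.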
Target sequence in this assay (P50851 2073-2489): as the sequence (P50851 2073-2489 limits assumed) above
Target sequence in this assay (P16410 36-223, further chain): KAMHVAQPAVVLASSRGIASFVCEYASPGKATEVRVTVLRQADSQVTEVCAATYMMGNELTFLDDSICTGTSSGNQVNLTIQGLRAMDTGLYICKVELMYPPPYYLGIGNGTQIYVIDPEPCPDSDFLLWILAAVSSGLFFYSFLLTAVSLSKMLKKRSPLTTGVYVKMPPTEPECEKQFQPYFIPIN

Kd [1] | IC50 [2] | Compound
19.6 µM | – | c1ccc2ncc(-c3ccnc(N4CCNCC4)n3)cc2c1 [LC427, 3-(2-(piperazin-1-yl)pyrimidin-4-yl) quinoline]
– | 0.34 µM | NCC1CCN(c2nccc(-c3ccc4ccccc4c3)n2)CC1 [WAY-262611]
